The source of these data is ChEMBL document CHEMBL1142275, “Searching for new NO-donor aspirin-like molecules: a new class of nitrooxy-acyl derivatives of salicylic acid” (J Med Chem, 2008).

Usually half-life stands for the time in which the quantity being followed falls by half. The term logP denotes the decadic logarithm of the partition coefficient of the neutral form, usually between octanol and water. Higher therefore signals higher lipophilicity. Broadly, the EC50 is the concentration that produces a half-maximal response. For orientation: pKa means the pH at which an ionisable group is half protonated. Lower therefore signals a group that gives up its proton readily. Broadly, the IC50 is the concentration needed to halve the response being measured. Usually inhibition stands for the percentage by which the read-out fell short of the control. Read a high inhibition as strong suppression.

Activity calls are given as the source filed them. The calls are words filed in the database; no cut-off is given here. Bounds are passed on as bounds.

The nature of series [1]: Stability in human serum assessed as half life. It is filed as ADME, cell-free. The gist of the method: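 Compound from 10 mM acetonitrile stock added to human serum at 37 °C (final 250 μM), incubated at 37 ± 0.5 °C. Aliquots deproteinised with acetonitrile containing 0.1% TFA, sonicated, vortexed, centrifuged 10 min at 2150 g, filtered, then RP-HPLC for parent compound and salicylic acid. First-order hydrolysis; t1/2 in h ± SD.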

Series [2] can be described thus: Lipophilicity, log P of the compound. The series is classed as physicochemical. The following applies: octanol/water.
Series [3] in a line: Chemical stability in aqueous buffer at pH 7.4 after 3 hrs. The series is classed as physicochemical. The settings on record: read-out: Stability. The gist of the method: (§1)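 10 mM acetonitrile stock added to 0.1 M HCl (pH 1) or 50 mM phosphate buffer pH 7.4 preheated to 37 °C; final compound 250 μM. Held at 37 ± 0.5 °C, aliquots taken at intervals and analysed by RP-HPLC. Value is % compound remaining unchanged at 3 h.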

The next series relates to Aorta. Briefly: Vasodilation activity in Wistar rat aorta assessed as relaxation of phenylephrine-induced smooth muscle contraction.
The nature of series [4]: Chemical stability in aqueous buffer at pH 1 after 3 hrs. The series is classed as physicochemical. The settings on record: read-out: Stability. The gist of the method: as §1
A short description of series [5]: Dissociation constant, pKa of the compound. The series is classed as physicochemical.
Series [6] has as its system Plasma. Briefly: Inhibition of collagen-induced platelet aggregation in human plasma in presence of 1H-[1,2,4]oxadiazolo[4,3-a]quinoxalin-1-one.
Series [7] deals with Plasma. Briefly: Inhibition of collagen-induced platelet aggregation in human plasma at 300 uM relative to control.
Series [8] has as its system Plasma. Briefly: Inhibition of collagen-induced platelet aggregation in human plasma in presence of 1H-[1,2,4]oxadiazolo[4,3-a]quinoxalin-1-one. The series is classed as functional, cell-free. The essentials: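 Human PRP prepared by centrifuging citrated blood at 200 g for 20 min. Compounds (vehicle 0.5% DMSO) preincubated 10 min before collagen at 0.8-1.5 μg/mL (submaximal). Light-transmission aggregometry, stirring 1000 rpm, 37 °C, 10 min. sGC inhibitor ODQ at 50 μM. Inhibition relative to control; IC50 by non-linear regression, otherwise % inhibition at 300 μM; ≥5 experiments.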

For series [9], the system named is Rattus norvegicus. Briefly: Toxicity in Wistar rat assessed as lesion index at 120 mg/kg, intragastrically after 3 hrs. The series is classed as organism-based. Details: dose 120 mg/kg, route intragastric. The settings on record: in vivo, po. The gist of the method:
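Male Wistar rats, 180-200 g, fasted 24 h with water available. […] Killed after 3 h; stomachs opened along the lesser curvature and glandular mucosa examined under stereomicroscope. Each haemorrhagic lesion rated by greatest length (<1 mm = 1; 1-2 mm = 2; >2 mm = length), then summed as lesion index; mean ± SEM.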

In series [10] the test system is Rattus norvegicus. Nature of the series: Antiinflammatory activity against carrageenan-induced paw edema in Wistar rat at 120 mg/kg, intragastrically after 3 hrs. It is filed as functional. The following applies: route intragastric. The gist of the method: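 Conscious rats, edema raised by intraplantar 0.1 ml of 1% carrageenan (in 1% CMC) into right hindpaw. […] Paw volume by water plethysmometer before and 3 h after carrageenan. Inhibition expressed relative to vehicle edema taken as 100. Groups of 6-8 animals; mean ± SEM.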

`O=C(CC(CO[N+](=O)[O-])O[N+](=O)[O-])Oc1ccccc1C(=O)O` (stereo not given): in series [1], the half-life was 0.28 h. For the same compound, the logP in series [2] amounted to 1.6. The remaining at 3 h in series [3] was 20%; in series [4] it was over 85%. For the same compound, the EC50 with Aorta was determined as 9.2 µM. In series [5], this compound came in with a pKa of 3.69. In the series on Plasma [6], the 50% inhibitory concentration (IC50) was found to be 119 µM.
With `O=C(CCCCCO[N+](=O)[O-])Oc1ccccc1C(=O)O`, the half-life in series [1] is 2.03 h. For the same compound, the logP in series [2] was 1.6. In addition, the remaining at 3 h is over 95% in [3] and over 97% in series [4]. Moreover, in the series on Aorta, the half-maximal effective concentration (EC50) turned out to be 14 µM. Also, in series [5], the pKa came out at 3.69. Moreover, the inhibition at 300 µM in the series with Plasma [7] is 27%.
Turning to `O=C(CCCCC(CO[N+](=O)[O-])O[N+](=O)[O-])Oc1ccccc1C(=O)O` (stereo not given), the half-life in series [1] is 6.25 h. This compound also yielded a logP in series [2] of 1.6. For the same compound, the remaining at 3 h is over 95% in series [3] and over 85% in [4]. In addition, the result in the series on Plasma [8] was inactive. Further, the EC50 with Aorta worked out at 3.1 µM. Further, in [5], the pKa is 3.69.
In the case of `O=C(O)c1ccccc1O` [SALICYLIC ACID], the remaining at 3 h is over 90% in [3] and 85% in series [4].
On to `O=C(CCCCCCO[N+](=O)[O-])Oc1ccccc1C(=O)O`, for which the half-life in series [1] is 1.19 h. For the same compound, the logP in series [2] stood at 1.6. The remaining at 3 h in [3] is over 95%; in series [4], over 97%. Besides, the outcome in the series on Plasma [8] was inactive. In the series with Aorta, the EC50 amounted to 8.1 µM. Moreover, the pKa in series [5] stood at 3.69.
Regarding `O=C(CCC(CO[N+](=O)[O-])O[N+](=O)[O-])Oc1ccccc1C(=O)O` (stereo not given), in series [1], the half-life was 4.09 h. The logP in series [2] was 1.6. For the same compound, the results for the remaining at 3 h in series [3] and in series [4] were over 95% and over 85%, respectively. For the same compound, the EC50 in the series on Aorta worked out at 8.2 µM. In series [5], the pKa worked out at 3.69. This compound also registered an inhibition at 300 µM with Plasma [7] of 15%.
Turning to `O=C(CCCCO[N+](=O)[O-])Oc1ccccc1C(=O)O`, the half-life in series [1] was 0.76 h. Further, the logP in series [2] worked out at 1.6. Moreover, the remaining at 3 h in series [3] is over 95%; in series [4], over 97%. For the same compound, in the series with Aorta, the EC50 is 21 µM. Also, the pKa in series [5] came to 3.69. For the same compound, the IC50 with Plasma [6] was found to be 91 µM.
On to `CC(C)(CO[N+](=O)[O-])C(=O)Oc1ccccc1C(=O)O`, for which the half-life in series [1] is 9.03 h. Further, the logP in series [2] turned out to be 1.6. Further, the remaining at 3 h in [3] is over 95%; in series [4] it was over 97%. Moreover, the EC50 in the series with Aorta worked out at 6.2 µM. The compound also displayed a pKa in series [5] of 3.69. Also, testing at 300 µM with Plasma [7] gave an inhibition of 26%.
Take `CC(C)(CCC(CO[N+](=O)[O-])O[N+](=O)[O-])C(=O)Oc1ccccc1C(=O)O` (stereo not given): the half-life in [1] is 15.2 h. In series [2], this compound returned a lipophilicity (logP) of 1.6. Further, the remaining at 3 h is over 95% in [3] and over 97% in series [4]. Besides, the result in the series with Plasma [8] was inactive. In addition, the EC50 in the series with Aorta was 5.3 µM. This compound had a pKa in series [5] of 3.69.
As for `CC(=O)Oc1ccccc1C(=O)O` [ASPIRIN], in series [1], the half-life is 1.06 h. For the same compound, the logP in series [2] is 1.14. Further, the remaining at 3 h in series [3] and in series [4] was over 90% in each case. The Activity amounted to 53.5% in the series on Rattus norvegicus [9] and 47% with Rattus norvegicus [10].
`O=C(CCO[N+](=O)[O-])Oc1ccccc1C(=O)O`: in series [1], the half-life was 0.26 h. In addition, in series [2], the logP came to 1.6. Besides, the remaining at 3 h was 55% in series [3] and over 90% in [4]. Moreover, in the series on Aorta, the EC50 stood at 37 µM. Further, the pKa in [5] came to 3.69. The half-maximal inhibitory concentration (IC50) with Plasma [6] amounted to 186 µM.
In the case of `O=C(CCCC(CO[N+](=O)[O-])O[N+](=O)[O-])Oc1ccccc1C(=O)O` (stereo not given), the half-life in series [1] was 4.87 h. The compound further came in with a log partition coefficient (logP) in series [2] of 1.6. Moreover, the remaining at 3 h in series [3] was over 95%; in series [4], over 85%. Also, the EC50 with Aorta came out at 5.8 µM. Also, the pKa in series [5] turned out to be 3.69. In addition, the inhibition at 300 µM in the series with Plasma [7] stood at 6.7%.
With `O=C(CCCO[N+](=O)[O-])Oc1ccccc1C(=O)O`, the half-life in series [1] was 0.47 h. The logP in series [2] is 1.6. For the same compound, the remaining at 3 h was over 95% in series [3] and over 97% in series [4]. In addition, the EC50 in the series with Aorta came to 23 µM. In addition, the pKa in [5] came to 3.69. In the series on Plasma [6], the IC50 was 24 µM.
